SENP7 block: blocks the human protease SENP7; Q9BQF6; AID 434973; 330,000 tested, 1.5% active; inhibition, % at 5 µM; recombinant SENP7, Z-RLRGG-aminoluciferin luminescence, 40 min;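 active means inhibition above about 50% at the single test dose, limit read from the data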;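 further: plate controls were DMSO with enzyme for no effect and no enzyme buffer wells for full effect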
HSP90 inh: HSP90 refolding inhibition in rabbit reticulocyte lysate. luciferase refolding luminescence, 3 h. inhibition, % at 5.6 µM. 290,000 tested, 0.91% active;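 active means inhibition above the screen-wide mean plus 3 SD, computed separately per campaign, cut at about 16% in these data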;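 further: 0% = DMSO wells and 100% = 60 µM geldanamycin wells; inhibitors lower the luminescence because luciferase stays unfolded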
SENP8 block-1: SENP8 protease inhibition | Q96LD8 | purified SENP8, Z-RLRGG-aminoluciferin cleavage, luminescence | inhibition, % at 10 µM | 330,000 tested, 1.2% active | AID 2540; in the data active means inhibition above about 50%
Target sequence (Q96LD8 whole entry, looked up): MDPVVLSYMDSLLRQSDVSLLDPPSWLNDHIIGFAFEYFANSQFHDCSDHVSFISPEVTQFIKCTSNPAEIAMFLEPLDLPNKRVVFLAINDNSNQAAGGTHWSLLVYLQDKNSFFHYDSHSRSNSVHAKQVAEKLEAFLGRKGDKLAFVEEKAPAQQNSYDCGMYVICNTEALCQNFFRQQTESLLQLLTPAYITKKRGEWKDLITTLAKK
SENP1 FRET inh: blocks the human SENP1 SUMO protease catalytic domain | Q9P0U3 | recombinant SENP1 catalytic domain, CyPet-SUMO1-YPet FRET cleavage | inhibition, % at 10 µM | 360,000 tested, 0.21% active;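 active means inhibition at least 30% at 10 µM, raw YFP signal under a set limit, fluorescence ratio 0.5 to 1.5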;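 further: 0% = enzyme with DMSO and 100% = no enzyme wells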
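System: Recombinant human SENP1 catalytic domain, His6-tagged | Incubation: Enzyme reaction for 50 min at room temperature, dark | Medium: Tris pH 8 with BME, BSA, NP40 and catalase | Also added: 25 nM SUMO1 FRET substrate | Compound: 10 µM single point, 0.5% DMSO | Measured by: FRET fluorescence in CFP and YFP emission channels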
SENP8 block-2: inhibitors of human SENP8 protease | inhibition, % at 20 µM | Q96LD8 | recombinant SENP8, Nedd8 substrate fluorescence | 360,000 tested, 0.64% active; in the data active means inhibition mostly above about 40%, no sharp cut-off; inactive means mostly below about 27%
SENP6 inh: SENP6 protease inhibition. Q9GZR1. Recombinant SENP6 catalytic domain, aminoluciferin luminescence. inhibition, % at 10 µM. 330,000 tested, 1.8% active. AID 2599;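 active means inhibition above about 50% at the single tested dose, limit read from the data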;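 further: plate controls were DMSO wells with enzyme for no effect and DMSO wells lacking enzyme for full effect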
Target sequence (Q9GZR1 628-1112 limits assumed): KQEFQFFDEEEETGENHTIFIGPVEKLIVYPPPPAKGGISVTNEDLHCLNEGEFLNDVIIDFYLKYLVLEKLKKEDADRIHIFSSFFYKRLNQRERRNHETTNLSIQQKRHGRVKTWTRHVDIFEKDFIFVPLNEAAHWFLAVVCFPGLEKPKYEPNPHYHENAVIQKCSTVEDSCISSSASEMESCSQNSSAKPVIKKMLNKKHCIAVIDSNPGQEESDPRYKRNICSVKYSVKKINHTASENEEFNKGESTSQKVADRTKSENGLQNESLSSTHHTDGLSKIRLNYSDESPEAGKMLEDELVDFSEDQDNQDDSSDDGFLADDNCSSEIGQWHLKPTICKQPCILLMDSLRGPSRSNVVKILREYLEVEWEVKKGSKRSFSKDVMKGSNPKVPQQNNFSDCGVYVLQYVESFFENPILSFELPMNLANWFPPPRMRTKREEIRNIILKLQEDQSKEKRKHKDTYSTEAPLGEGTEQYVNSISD
SENP8 conf: confirmation of human SENP8 protease inhibitors. shares compounds with SENP7 block. Recombinant SENP8, Z-RLRGG-aminoluciferin luminescence, 60 min. inhibition, % at 12.5 µM. 6,200 tested, 40% active. AID 488912;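 active means mean inhibition across replicates above about 50%, limit read from the data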
SENP6 confirm: human SENP6 inhibition, confirmed. 6,200 tested, 58% active. recombinant SENP6, Z-RLRGG-aminoluciferin luminescence. shares compounds with SENP7 block. inhibition, % at 12.5 µM
SENP7 confirm: human SENP7 inhibition, confirmed | inhibition, % at 12.5 µM | recombinant SENP7, Z-RLRGG-aminoluciferin luminescence, 40 min | 6,200 tested, 69% active | shares compounds with SENP7 block | AID 488917
Casp3 SENP sel: inhibits human caspase-3 in SENP selectivity test | AID 488918 | shares compounds with SENP7 block | purified caspase-3, Z-DEVD-aminoluciferin luminescence, 60 min | 6,200 tested, 60% active | inhibition, % at 12.5 µM;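 active means mean inhibition above about 50%, limit read from the data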;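 further: plate controls were enzyme with DMSO for no effect and wells without caspase-3 for full effect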
Luc interf: luminescence interference (SENP counter-screen); shares compounds with SENP7 block; Pre-incubated SENP8/Z-RLRGG-aminoluciferin, luciferase luminescence interference; inhibition, % at 12.5 µM; 6,200 tested, 39% active;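 active means mean inhibition above about 50% when retested at one dose, limit read from the data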;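 further: plate controls were DMSO wells with completed reaction for no effect and substrate without enzyme for full effect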
* hit, by the source's call. Hits are enriched below; roughly 2.9% of the tested compounds scored in any of these assays.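 How the source made its calls, unless noted: active means mean inhibition above about 50% in the one-dose retest (limit read from the data); inactive means the rest.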

For N=c1oc2cc(O)ccc2cc1C(=O)Nc1ccc(Br)cc1 the results were SENP7 block 24.6, HSP90 inh 2.0, SENP8 block-1 77.1*, SENP1 FRET inh -27.2, SENP8 block-2 -296.3, SENP6 inh 86.3*, SENP8 conf 9.7, SENP6 confirm 29.8, SENP7 confirm 14.9, Casp3 SENP sel 11.5 and Luc interf 9.4.
Screening Cc1cc(C=C2C(=O)c3ccccc3C2=O)c(C)n1-c1ccccc1 returned SENP7 block 92.6*, HSP90 inh 8.7, SENP8 block-1 74.0*, SENP1 FRET inh -19.8, SENP8 block-2 -20.7, SENP6 inh 92.1*, SENP8 conf 9.4, SENP6 confirm 10.0, SENP7 confirm 2.8, Casp3 SENP sel 20.5 and Luc interf -3.4.
`CCOC(=O)c1nnsc1NC(=O)Nc1ccc(OC)cc1` gave SENP7 block 51.2*, HSP90 inh -0.7, SENP8 block-1 -7.7, SENP1 FRET inh 0.8, SENP8 block-2 4.8, SENP6 inh -16.8, SENP8 conf 12.8, SENP6 confirm 9.7, SENP7 confirm 10.1, Casp3 SENP sel 12.5 and Luc interf -3.6.
For COC(=O)c1sccc1N/N=C/c1cccc(Oc2ccccc2)c1 the results were SENP7 block 96.9*, HSP90 inh 16.9*, SENP8 block-1 94.9*, SENP1 FRET inh 0.0, SENP8 block-2 -98.7, SENP6 inh 63.1*, SENP8 conf 30.4, SENP6 confirm 53.2*, SENP7 confirm 34.3, Casp3 SENP sel 94.2* and Luc interf 9.0.
Cc1cccnc1NC(=O)c1cc2ccccc2oc1=O was read as SENP7 block 91.3*, HSP90 inh 1.4, SENP8 block-1 5.3, SENP1 FRET inh -8.1, SENP8 block-2 -19.5, SENP6 inh 20.2, SENP8 conf 52.6*, SENP6 confirm 52.3*, SENP7 confirm 80.4*, Casp3 SENP sel 68.4* and Luc interf 24.2.
Screening Cc1ccc(O)c(NC(=O)c2cc(-c3ccccc3Cl)on2)c1 returned SENP7 block 62.7*, HSP90 inh 0.7, SENP8 block-1 0.1, SENP1 FRET inh 1.7, SENP8 block-2 13.2, SENP6 inh 25.4, SENP8 conf -1.4, SENP6 confirm 8.9, SENP7 confirm 11.6, Casp3 SENP sel 10.7 and Luc interf 2.7.
Cc1ccsc1/C=N/Nc1nc2ccccc2[nH]1 was read as HSP90 inh 6.2, SENP1 FRET inh -7.7 and SENP8 block-2 -259.2.
`CCNC(=S)NNC(=O)c1cc(-c2cccc(OC)c2)nc2ccccc12` gave SENP7 block 11.5, HSP90 inh -0.8, SENP8 block-1 41.3, SENP1 FRET inh 2.2, SENP8 block-2 -56.5, SENP6 inh 56.8*, SENP8 conf 64.0*, SENP6 confirm 60.5*, SENP7 confirm 79.0*, Casp3 SENP sel 85.2* and Luc interf 70.8*.
For Cn1c(SCC(=O)NNC(=O)c2ccccc2)nnc1C(F)(F)F the results were SENP7 block 2.0, SENP8 block-1 11.4, SENP1 FRET inh 1.8, SENP8 block-2 8.2 and SENP6 inh 10.7.
For O=c1c(Cl)c(NCCO)cnn1-c1cccc(Cl)c1 the results were SENP7 block -4.7, HSP90 inh -2.5, SENP8 block-1 -11.6, SENP1 FRET inh 1.5, SENP8 block-2 -15.3 and SENP6 inh -3.2.
For COc1ccc2ccccc2c1/C=N/Nc1ccc(Cl)c(C(=O)O)c1 the results were SENP7 block 9.1, HSP90 inh 11.8, SENP8 block-1 4.7, SENP1 FRET inh -27.2, SENP8 block-2 -183.4 and SENP6 inh 10.0.
Cc1[nH]n(-c2ccccc2)c(=O)c1C(C[N+](=O)[O-])c1ccc(F)cc1 (stereo not drawn) was read as SENP7 block 24.6, HSP90 inh -1.0, SENP8 block-1 -0.9, SENP1 FRET inh 2.9, SENP8 block-2 39.7 and SENP6 inh 4.7.
Nc1c(Cl)ncnc1N/N=C/c1cccc(O)c1 was read as SENP7 block 33.5, HSP90 inh -0.9, SENP8 block-1 25.4, SENP1 FRET inh -3.2, SENP8 block-2 -197.6, SENP6 inh 56.3*, SENP8 conf 40.5, SENP6 confirm 35.9, SENP7 confirm 70.3*, Casp3 SENP sel 67.8* and Luc interf 25.0.
For Cc1cc(C(C)(C)C)cc(CN2CCN(S(=O)(=O)c3cccs3)CC2)c1O the results were SENP1 FRET inh 2.7 and SENP8 block-2 17.7.
For COc1cccc(/C=N/NC(=O)c2ccoc2C)c1 the results were SENP7 block 87.5*, HSP90 inh 6.2, SENP8 block-1 82.4*, SENP1 FRET inh 4.2, SENP8 block-2 12.4, SENP6 inh 91.0*, SENP8 conf 88.7*, SENP6 confirm 86.9*, SENP7 confirm 98.5*, Casp3 SENP sel 95.2* and Luc interf 85.6*.
Screening CC(C)CNC(=O)COCc1cc(-c2ccc3c(c2)OCO3)on1 returned SENP7 block 6.4, HSP90 inh -2.4, SENP8 block-1 -11.9, SENP1 FRET inh -2.8, SENP8 block-2 1.8 and SENP6 inh 16.0.
For COc1ccc(C2=NN(CN3C(=O)C(=O)c4ccccc43)C(c3ccc(Br)cc3)C2)cc1 (stereo not drawn) the results were SENP7 block 80.6*, HSP90 inh -0.3, SENP8 block-1 -5.4, SENP1 FRET inh -0.9, SENP8 block-2 5.2, SENP6 inh -10.5, SENP8 conf -11.6, SENP6 confirm -8.1, SENP7 confirm 2.5, Casp3 SENP sel 3.6 and Luc interf -0.3.
O=C(CS(=O)(=O)c1ccccc1)c1ccc2c(c1)OCCO2 was read as SENP7 block 50.7*, HSP90 inh 2.6, SENP8 block-1 33.7, SENP1 FRET inh 0.0, SENP8 block-2 3.5, SENP6 inh 56.7*, SENP8 conf 62.6*, SENP6 confirm 60.3*, SENP7 confirm 86.2*, Casp3 SENP sel 81.5* and Luc interf 65.1*.
COc1ccccc1C(O)c1ncc(-c2cccc3ccccc23)[nH]1 (stereo not drawn) was read as SENP1 FRET inh 1.7 and SENP8 block-2 -351.2.

Bioassay records (PubChem BioAssay)
